These results are taken from PMC5884014 (Neoplasia (New York, N.Y.), 2017).

Marks after values point to notes of the source that are not given here.

Data set [1] concerns FHC. The data set is described as follows: Cytotoxicity assay. The data set is classed as cell-based, human. The following applies: 72 h.
Data set [2] has as its system HCT116. The data set is described as follows: Cytotoxicity assay. The data set is classed as cell-based, human.
The test system of data set [3] is RKO. Briefly: Cytotoxicity assay. Type of data set: cell-based, human. The following applies: 72 h.
Data set [4] deals with LS174T. Briefly: Cytotoxicity assay. The data set is classed as cell-based, human. The following applies: 72 h.
The subject of data set [5] is LoVo. The data set is described as follows: Cytotoxicity assay. Type of data set: cell-based, human. The following applies: 72 h.
Data set [6] has as its system Colo205. Briefly: Cytotoxicity assay. Type of data set: cell-based, human.
Data set [7] relates to DLD-1. Briefly: Cytotoxicity assay. Type of data set: cell-based, human.
The test system of data set [8] is HT-29. The data set is described as follows: Cytotoxicity assay. Type of data set: cell-based, human.
Data set [9] concerns SW620. The data set is described as follows: Cytotoxicity assay. The data set is classed as cell-based, human.
The test system of data set [10] is Caco-2. Briefly: Cytotoxicity assay. The data set is classed as cell-based. The following applies: Homo sapiens, Caco-2, 72 h.
In data set [11] the test system is H3347. The data set is described as follows: Cytotoxicity assay. The data set is classed as cell-based, human. The following applies: H3347, 72 h.
The test system of data set [12] is RKO cells. The data set is described as follows: Comet and modified comet assays. The following applies: 24 h, SL-1 0.75 μM, 5-FU […], alone or combined. Type of data set: cell-based, human. The gist of the method:
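RKO cells were exposed to the test compound and/or 5-FU for 24 h and then processed by comet assay. The read-out was tail moment, reported as means ± SD (n = 3) and compared by Student's t test. Synergy on tail moment was expressed as a combination index (CI).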

Data set [13] has as its system RKO cells. The data set is described as follows: Annexin V staining assay. The data set is classed as cell-based, human.
Data set [14] in a line: Toxicology examination: complete blood counts. The data set is classed as in vivo. The following applies: ICR mice, 5-FU 50 mg/kg i.p., SL-1 30, oxaliplatin 7.5, cisplatin 7.5 mg/kg i.v.
Data set [15] can be described thus: Toxicology examination: serum biochemistry. Type of data set: in vivo. The following applies: ICR mice, 5-FU 50 mg/kg i.p., SL-1 30, oxaliplatin 7.5, cisplatin 7.5 mg/kg i.v.
Data set [16] deals with HexA-rev and HexB-rev fragments. The data set is described as follows: Guanine-N7 alkylation, Maxam-Gilbert method. The following applies: 3'-end-labeled DNA, 37°C, 2 h, pH 7.4. The data set is classed as binding. An outline of the steps: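 Sixty-four symmetrical hexanucleotide fragments (HexA-rev, HexB-rev) were 3′-end-labelled, gel-purified on polyacrylamide, and reacted with the test compound. Guanine-N7 alkylation sites were mapped by the Maxam-Gilbert method. A weighted consensus sequence logo was generated with Seq2Logo 3.4.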

The subject of data set [17] is RKO-E6. Briefly: Cytotoxicity assay. The data set is classed as cell-based, human. The following applies: RKO-E6 (p53-KO), 72 h.
[18] abbreviates: FHC normal fetal colonic epithelial cells.

Broadly, the IC50 is the point on the concentration scale where inhibition reaches its midpoint. On to `O=c1[nH]cc(F)c(=O)[nH]1` [5-FU, 5-fluorouracil], for which the IC50 in data set [1] (Homo sapiens, FHC) turned out to be 21.9 ± 2.49 µM. The same compound came in with an IC50 in data set [2] (Homo sapiens, HCT-116, 72 h) of 2.88 ± 0.33 µM. The compound further displayed an IC50 in data set [3] (Homo sapiens, RKO) of 6.15 ± 1.63 µM. In data set [4] (Homo sapiens, LS174T), this compound displayed an IC50 of 18.6 ± 0.26 µM. For the same compound, in [5] (Homo sapiens, LoVo), half-maximal inhibition (IC50) required 25.8 ± 0.74 µM. This compound also had an IC50 in [6] (Homo sapiens, COLO 205, 72 h) of 6.8 ± 3.05 µM. In data set [7] (Homo sapiens, DLD-1, 72 h), this compound yielded an IC50 of 16.9 ± 5.3 µM. Moreover, 2.27 ± 0.41 µM corresponded to half-maximal inhibition in data set [8] (Homo sapiens, HT-29, 72 h) (IC50). In data set [9] (Homo sapiens, SW-620, 72 h), this compound displayed an IC50 of 18.5 ± 4.05 µM. In [10], this compound registered an IC50 of more than 50 µM. In addition, it took 5.89 ± 0.5 µM to reach half-maximal inhibition in data set [11] (Homo sapiens) (IC50). The tail moment in [12] came out at 3.9 ± 0.4 μm. Also, the “mode of cell death” value in [13] was “mainly caused necrotic cell death”. Moreover, in [14] (2 days), the BASO is on record as 0.01 ± 0.01 10^9/l, the EO is reported as 0.06 ± 0.01* 10^9/l, the HCT was found to be 27.94 ± 3.75 % and the HGB amounted to 10.58 ± 2.62 g/dL. Moreover, in [14] (2 days), the LYMPH is on record as 4.22 ± 0.45 10^9/l, the MCH amounted to 14.94 ± 3.04 pg, the MCHC stood at 27.50 ± 4.71 g/dL and the MCV came to 57.06 ± 3.75 fL. Further, in data set [14] (2 days), the MONO is given as 0.02 ± 0.01 10^9/l, the NEUT is 0.78 ± 0.40 10^9/l, the PLT is 873.00 ± 141.40** 10^9/l and the RBC is listed as 4.98 ± 1.72* 10^12/l. Further, the WBC in data set [14] (2 days) was 5.09 ± 0.23 10^9/l. Further, in data set [14] (14 days), the BASO is given as 0.01 ± 0.01 10^9/l, the EO is 0.08 ± 0.01*** 10^9/l, the HCT is 45.53 ± 1.61 % and the HGB is 13.08 ± 0.25 g/dL. Besides, in data set [14] (14 days), the LYMPH is listed as 2.62 ± 0.94 10^9/l, the MCH is 16.25 ± 0.35 pg, the MCHC came out at 28.73 ± 0.48 g/dL and the MCV turned out to be 56.48 ± 1.73 fL. In data set [14] (14 days), the MONO is listed as 0.06 ± 0.10 10^9/l, the NEUT was 0.64 ± 0.17 10^9/l, the PLT was 745.75 ± 116.31* 10^9/l and the RBC is reported as 8.06 ± 0.24*** 10^12/l. Further, in [14] (14 days), the WBC is recorded as 3.40 ± 1.21 10^9/l. Moreover, in [15] (2 days), the ALP is reported as 359.25 ± 72.22 U/l, the ALT was found to be 23.25 ± 4.97 U/l, the AST stood at 63.50 ± 13.24 U/l and the BUN came out at 23.65 ± 1.50 mg/dL. Moreover, in data set [15] (2 days), the CRE is 0.23 ± 0.1 mg/dL and the GLU stood at 577.25 ± 36.55 mg/dL. In data set [15] (14 days), this compound came in with an ALP of 177.50 ± 119.69 U/l, a BUN of 22.20 ± 3.42 mg/dL, a CRE of 0.25 ± 0.10 mg/dL and a GLU of 244.00 ± 86.63 mg/dL. Also, in data set [15] (14 days), the GOT/AST is reported as 53.00 ± 3.56 U/l and the GPT/ALT is 46.50 ± 7.85 U/l.
Take `Cc1ccc(Nc2c3ccccc3nc3c(C)cccc23)cc1NC(=O)Nc1ccc(N(CCCl)CCCl)cc1` [BO-1051]: in data set [16], the “consensus sequence / binding pattern of guanine-N7 alkylation” value was “no distinct binding sequence”.
With `CN(C)CCNC(=O)c1cccc(NC(=O)Nc2ccc(N(CCCl)CCCl)cc2)c1.Cl` [BO-1055], the “consensus sequence / binding pattern of guanine-N7 alkylation” value in data set [16] was “no distinct binding sequence”.
For `N.N.[Cl][Pt][Cl]` [Cisplatin, cisplatin], the IC50 is 21 ± 2.03 µM in data set [1] (setting [18]); 3.42 ± 0.36 µM in data set [2] (HCT116 (p53-WT), 72 h); 26.3 ± 3.28 µM in data set [3] (RKO (p53-WT)); 8.48 ± 2.74 µM in data set [4] (LS174T (p53-WT)); 6.38 ± 2.18 µM in data set [5] (LoVo (p53-WT)); 11.1 ± 1.27 µM in [6] (Colo205 (p53-WT), 72 h). Also, the IC50 was 29.6 ± 6.42 µM in data set [7] (DLD-1 (p53-MT), 72 h); 5.99 ± 1.22 µM in data set [8] (HT-29 (p53-MT), 72 h); 0.91 ± 0.27 µM in data set [9] (SW620 (p53-MT), 72 h); 24.8 ± 7.71 µM in data set [17]; 12.2 ± 0.64 µM in data set [11].
On to `CCc1c2c(nc3ccc(OC(=O)N4CCC(N5CCCCC5)CC4)cc13)-c1cc3c(c(=O)n1C2)COC(=O)[C@]3(O)CC` [Irinotecan, irinotecan], for which the IC50 is more than 100 µM in data set [1] (Homo sapiens, FHC); 1.38 ± 0.49 µM in [2] (Homo sapiens, HCT-116, 72 h); 2.63 ± 1.05 µM in [3] (Homo sapiens, RKO); 1.36 ± 0.33 µM in data set [4] (Homo sapiens, LS174T); 9.69 ± 1.68 µM in data set [5] (Homo sapiens, LoVo); 2.49 ± 0.48 µM in [6] (Homo sapiens, COLO 205, 72 h). Further, the IC50 worked out at 1.72 ± 0.35 µM in [7] (Homo sapiens, DLD-1, 72 h); 4.19 ± 0.29 µM in [8] (Homo sapiens, HT-29, 72 h); 0.32 ± 0.1 µM in data set [9] (Homo sapiens, SW-620, 72 h); 21.3 ± 7.34 µM in [10]; 2.93 ± 0.68 µM in [11] (Homo sapiens).
Consider `O=C1[O][Pt]2([NH][C@@H]3CCCC[C@H]3[NH]2)[O]C1=O` [Oxaliplatin, oxaliplatin], for which the IC50 in [1] (setting [18]) is 19.7 ± 2.21 µM; in data set [2] (HCT116 (p53-WT), 72 h), 1.78 ± 0.11 µM; in data set [3] (RKO (p53-WT)), 0.62 ± 0.02 µM; in data set [4] (LS174T (p53-WT)), more than 50 µM; in data set [5] (LoVo (p53-WT)), 1.65 ± 0.21 µM; in data set [6] (Colo205 (p53-WT), 72 h), 2.26 ± 0.78 µM. Further, the IC50 in data set [7] (DLD-1 (p53-MT), 72 h) was 1.62 ± 0.06 µM; in [8] (HT-29 (p53-MT), 72 h), 1.92 ± 0.81 µM; in data set [9] (SW620 (p53-MT), 72 h), 7.62 ± 3.12 µM; in data set [17], 10.3 ± 3.39 µM; in [11] it was 2.55 ± 0.73 µM. The ALP in data set [15] (2 days) was determined as 498.33 ± 63.91 U/l; in data set [15] (14 days) it was 245.5 ± 35.07 U/l. Besides, the ALT in data set [15] (2 days) is reported as 28.00 ± 1.73 U/l. In data set [15] (2 days), this compound displayed an AST of 76.67 ± 16.47 U/l. The BUN worked out at 20.27 ± 3.32 mg/dL in data set [15] (2 days) and 21.35 ± 5.07 mg/dL in data set [15] (14 days). Besides, the figures for the CRE in [15] (2 days) and in data set [15] (14 days) were 0.27 ± 0.06 mg/dL and 0.13 ± 0.05 mg/dL, respectively. Also, the GLU was 153.67 ± 88.22 mg/dL in data set [15] (2 days) and 268.25 ± 61.43 mg/dL in data set [15] (14 days). Further, the GOT/AST in data set [15] (14 days) was determined as 47.25 ± 7.13 U/l. The GPT/ALT in data set [15] (14 days) is 29.50 ± 5.74 U/l.
